Columns and labels:
[1] = tested on: NCI sixty human tumor cell line panel; experiment: NCI sixty human tumor cell line panel, single dose 10 μM; format: cell-based; settings: for Mean % growth at 10 μM: mean growth percent over NCI 60 panel, single dose 10 μM; for activity at 10 µM: read-out: Mean % growth at 10 μM; for growth inhibition activity (in words): NCI 60 single dose 10 μM
[2] = molecular target: HDAC3 (Homo sapiens, UniProt O15379); experiment: HDAC-Glo inhibitor testing with recombinant HDAC3; format: biochemical
Chain of HDAC3 (O15379 whole entry): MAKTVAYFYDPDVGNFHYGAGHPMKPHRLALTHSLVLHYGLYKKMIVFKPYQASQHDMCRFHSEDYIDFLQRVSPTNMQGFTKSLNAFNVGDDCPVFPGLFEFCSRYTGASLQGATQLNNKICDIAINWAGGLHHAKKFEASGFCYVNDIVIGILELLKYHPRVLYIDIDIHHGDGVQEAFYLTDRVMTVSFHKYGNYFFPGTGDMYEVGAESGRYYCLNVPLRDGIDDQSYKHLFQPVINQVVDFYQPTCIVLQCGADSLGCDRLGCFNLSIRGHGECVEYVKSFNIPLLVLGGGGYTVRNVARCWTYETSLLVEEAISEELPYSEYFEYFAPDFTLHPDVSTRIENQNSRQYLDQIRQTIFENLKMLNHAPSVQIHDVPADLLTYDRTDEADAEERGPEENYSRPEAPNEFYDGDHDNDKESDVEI
Chain of HDAC3 (Q9Y618 395-489 partner limits assumed): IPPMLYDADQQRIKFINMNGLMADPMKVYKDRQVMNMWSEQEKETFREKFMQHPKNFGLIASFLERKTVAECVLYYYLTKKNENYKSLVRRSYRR

[3] = molecular target: T1, HDAC6 (Homo sapiens, UniProt Q9UBN7); experiment: HDAC-Glo inhibitor testing with recombinant HDAC6; format: biochemical
T1 sequence (Q9UBN7 1-1215): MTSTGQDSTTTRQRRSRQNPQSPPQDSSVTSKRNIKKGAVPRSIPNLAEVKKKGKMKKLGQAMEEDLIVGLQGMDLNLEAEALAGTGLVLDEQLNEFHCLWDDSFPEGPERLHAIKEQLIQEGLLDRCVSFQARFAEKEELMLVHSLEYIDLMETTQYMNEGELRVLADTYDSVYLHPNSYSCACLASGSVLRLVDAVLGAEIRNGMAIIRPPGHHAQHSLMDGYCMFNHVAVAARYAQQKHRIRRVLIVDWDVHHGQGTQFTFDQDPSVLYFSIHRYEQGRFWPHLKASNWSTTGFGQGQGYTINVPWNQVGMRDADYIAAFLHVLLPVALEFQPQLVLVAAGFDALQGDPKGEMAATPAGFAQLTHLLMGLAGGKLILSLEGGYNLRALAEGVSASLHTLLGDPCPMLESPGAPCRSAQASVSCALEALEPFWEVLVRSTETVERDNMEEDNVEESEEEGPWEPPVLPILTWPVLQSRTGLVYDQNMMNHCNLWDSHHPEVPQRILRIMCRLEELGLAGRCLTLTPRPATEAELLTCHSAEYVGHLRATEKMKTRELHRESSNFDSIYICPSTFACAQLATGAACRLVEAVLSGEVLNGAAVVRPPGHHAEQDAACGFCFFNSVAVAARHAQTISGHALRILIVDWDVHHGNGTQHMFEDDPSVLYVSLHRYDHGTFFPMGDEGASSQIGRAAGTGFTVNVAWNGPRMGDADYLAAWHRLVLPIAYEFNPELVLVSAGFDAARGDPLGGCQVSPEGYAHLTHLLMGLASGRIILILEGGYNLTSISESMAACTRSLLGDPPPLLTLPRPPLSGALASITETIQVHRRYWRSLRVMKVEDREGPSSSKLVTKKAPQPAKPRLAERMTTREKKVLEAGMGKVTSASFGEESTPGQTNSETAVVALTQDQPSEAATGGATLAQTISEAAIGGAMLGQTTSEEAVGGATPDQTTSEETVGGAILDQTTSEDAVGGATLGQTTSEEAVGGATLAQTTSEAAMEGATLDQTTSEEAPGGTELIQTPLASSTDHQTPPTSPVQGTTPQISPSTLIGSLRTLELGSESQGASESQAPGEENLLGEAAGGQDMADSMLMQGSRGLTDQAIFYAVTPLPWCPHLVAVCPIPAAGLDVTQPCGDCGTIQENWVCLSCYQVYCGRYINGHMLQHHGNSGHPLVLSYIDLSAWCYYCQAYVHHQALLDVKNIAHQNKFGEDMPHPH

[4] = molecular target: HDAC2 (Homo sapiens, UniProt Q92769); experiment: HDAC-Glo inhibitor testing with recombinant HDAC2; format: biochemical
Chain of HDAC2 (Q92769 whole entry): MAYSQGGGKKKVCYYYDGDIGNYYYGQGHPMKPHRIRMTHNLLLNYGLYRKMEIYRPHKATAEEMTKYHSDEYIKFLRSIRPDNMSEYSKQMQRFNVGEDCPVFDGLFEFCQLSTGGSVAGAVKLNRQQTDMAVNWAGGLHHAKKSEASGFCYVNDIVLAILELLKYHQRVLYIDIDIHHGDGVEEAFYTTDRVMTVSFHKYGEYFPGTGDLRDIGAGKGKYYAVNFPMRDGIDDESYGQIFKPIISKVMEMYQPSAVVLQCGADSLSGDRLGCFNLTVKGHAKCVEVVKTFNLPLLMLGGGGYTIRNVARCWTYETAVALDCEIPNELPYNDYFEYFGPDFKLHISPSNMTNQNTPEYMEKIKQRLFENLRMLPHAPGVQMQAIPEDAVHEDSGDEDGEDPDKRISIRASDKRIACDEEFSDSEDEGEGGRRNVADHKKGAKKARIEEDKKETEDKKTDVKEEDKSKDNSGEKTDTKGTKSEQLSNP

[5] = molecular target: HDAC1 (Homo sapiens, UniProt Q13547); experiment: HDAC-Glo inhibitor testing with recombinant HDAC1; format: biochemical
Chain of HDAC1 (Q13547 whole entry): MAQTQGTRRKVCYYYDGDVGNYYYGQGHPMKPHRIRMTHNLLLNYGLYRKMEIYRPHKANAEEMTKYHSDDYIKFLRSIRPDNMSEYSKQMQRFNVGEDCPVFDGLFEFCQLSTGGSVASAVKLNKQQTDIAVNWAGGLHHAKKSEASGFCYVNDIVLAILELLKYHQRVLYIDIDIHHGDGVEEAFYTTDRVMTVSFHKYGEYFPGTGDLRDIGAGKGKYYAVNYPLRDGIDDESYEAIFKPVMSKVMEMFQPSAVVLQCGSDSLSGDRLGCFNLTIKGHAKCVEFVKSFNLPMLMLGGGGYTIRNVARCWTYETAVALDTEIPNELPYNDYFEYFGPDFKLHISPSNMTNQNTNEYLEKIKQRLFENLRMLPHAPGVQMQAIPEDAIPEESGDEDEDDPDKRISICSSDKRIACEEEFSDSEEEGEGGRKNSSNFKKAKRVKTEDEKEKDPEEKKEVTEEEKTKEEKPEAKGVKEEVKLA

[6] = molecular target: T2, HDAC8 (Homo sapiens, UniProt Q9BY41); experiment: HDAC-Glo inhibitor testing with recombinant HDAC8; format: biochemical
T2 sequence (Q9BY41 1-377): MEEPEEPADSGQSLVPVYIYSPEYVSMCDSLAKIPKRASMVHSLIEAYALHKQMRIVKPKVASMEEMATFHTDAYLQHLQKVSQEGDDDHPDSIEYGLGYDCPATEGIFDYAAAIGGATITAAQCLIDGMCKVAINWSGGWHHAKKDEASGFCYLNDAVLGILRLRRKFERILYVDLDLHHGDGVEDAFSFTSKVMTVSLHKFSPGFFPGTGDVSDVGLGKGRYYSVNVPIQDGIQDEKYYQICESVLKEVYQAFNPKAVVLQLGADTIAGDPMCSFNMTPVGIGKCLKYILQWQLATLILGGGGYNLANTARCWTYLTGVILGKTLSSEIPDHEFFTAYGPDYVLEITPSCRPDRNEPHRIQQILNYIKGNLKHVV

[7] = tested on: HeLaM cells; experiment: Flow cytometry cell cycle analysis; format: cell-based; settings: 72 hr post treatment (DMSO 14%)
How it was run: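 5 × 10^5 HeLaM cells plated, treated next day with test compound or DMSO for 24, 48 or 72 h. All cells (floating and attached) collected and fixed in 70% ethanol (final). […] 10 μg/ml, 30 min, 37 °C, then propidium iodide in PBS + 2% FBS. SubG1 gated; subG1 excluded before modeling live-cell cycle distribution.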

[8] = tested on: mitotic spindle of HeLaM cells; format: cell-based; settings: compound 10 μM + MG132 + ZM447439 (DMSO+MG132+ZM447439 3%)

In the case of “4-(3-(2-Hydroxyphenyl)-3-oxopropyl)phenyl)-N-(naphthalen-1-yl)acetamide [HPE-33]”, the “Mean % growth at 10 μM” value [1] is reported as 91.98%.

In the case of `O=C(Cc1ccc(/C=C/C(=O)c2ccccc2O)cc1)Nc1ccccc1` [HPE-32, (E)-2-(4-(3-(2-Hydroxyphenyl)-3-oxoprop-1-en-1-yl)phenyl)-N-phenylacetamide], the activity at 10 µM ([1]; Homo sapiens) is reported as 85.9%.

With `O=C(Cc1ccc(C(O)CC(=O)c2ccccc2O)cc1)Nc1ccccc1` (centres unmarked) [HPE-34, 2-(4-(1-Hydroxy-3-(2-hydroxyphenyl)-3-oxopropyl)phenyl)-N-phenylacetamide] the activity at 10 µM ([1]; Homo sapiens) was 89.6%.

In the case of `CN(C)c1ccc(NC(=O)Cc2ccc(/C=C/C(=O)c3ccccc3O)cc2)cc1` [HPE-35, (E)-N-(4-(Dimethylamino)phenyl)-2-(4-(3-(2-hydroxyphenyl)-3-oxoprop-1-en-1-yl)phenyl)acetamide], the activity at 10 µM ([1]; Homo sapiens) is reported as 85.9%.

In the case of `O=C(Cc1ccc(/C=C/C(=O)c2ccccc2O)cc1)Nc1cccc2ccccc12` [HPE-36, (E)-2-(4-(3-(2-Hydroxyphenyl)-3-oxoprop-1-en-1-yl)phenyl)-N-(naphthalen-1-yl)acetamide], the activity at 10 µM ([1]; Homo sapiens) is reported as 96.2%.

`O=C(Cc1ccc(/C=C/C(=O)c2ncc[nH]2)cc1)Nc1ccccc1` [IPE-1, (E)-2-(4-(3-(1H-Imidazol-2-yl)-3-oxoprop-1-en-1-yl)phenyl)-N-phenylacetamide] was tested, and the activity at 10 µM ([1]; Homo sapiens) was 45.3% and the inhibition at 10 µM ([1]; Homo sapiens, read-out: growth inhibition at 10 μM) was > 50%.

With `O=C(Cc1ccc(/C=C/C(=O)c2ncc[nH]2)cc1)NC1CCCCC1` [IPE-2, (E)-2-(4-(3-(1H-Imidazol-2-yl)-3-oxoprop-1-en-1-yl)phenyl)-N-cyclohexylacetamide] the activity at 10 µM ([1]; Homo sapiens) was 70% and the “growth inhibition activity (in words)” value [1] was “almost completely inactive”.

Compound `COc1ccc(NC(=O)Cc2ccc(/C=C/C(=O)c3ncc[nH]3)cc2)cc1` [IPE-4, (E)-2-(4-(3-(1H-imidazol-2-yl)-3-oxoprop-1-en-1-yl)phenyl)-N-(4-methoxyphenyl)acetamide] has an activity at 10 µM ([1]; Homo sapiens) of 66.8%.

Work on `CN(C)c1ccc(NC(=O)Cc2ccc(/C=C/C(=O)c3ncc[nH]3)cc2)cc1` [IPE-5, (E)-2-(4-(3-(1H-imidazol-2-yl)-3-oxoprop-1-en-1-yl)phenyl)-N-(4-(dimethylamino)phenyl)acetamid] yielded an activity at 10 µM ([1]; Homo sapiens) of 52.1%.

With `O=C(Cc1ccc(/C=C/C(=O)c2ncc[nH]2)cc1)Nc1cccc2ccccc12` [IPE-6, (E)-2-(4-(3-(1H-imidazol-2-yl)-3-oxoprop-1-en-1-yl)phenyl)-N-(naphthalen-1-yl)acetamide] the activity at 10 µM ([1]; Homo sapiens) was 76.3%.

With `O=C(Cc1ccc(/C=C/C(=O)c2ncc[nH]2)cc1)Nc1ccc(S(F)(F)(F)(F)F)cc1` [IPE-10, (E)-2-(-4(3-(1H-imidazol-2-yl)-3-oxoprop-1-en-1-yl)phenyl)-N-(4-pentafluorosulfaneyl)acetamide] the “Mean % growth at 10 μM” value [1] was 64.07%.

Work on `O=C(Cc1ccc(/C=C/C(=O)c2ncc[nH]2)cc1)Nc1ccc(C(F)(F)F)cc1` [IPE-11, (E)-2-(4-(3-(1H-Imidazole-2-yl)-3-oxoprop-1-en-1-yl)phenyl)-N-(4-(trifluoromethyl)phenyl)acetamide] yielded an activity at 10 µM ([1]; Homo sapiens) of 23.5%.

Work on `O=C(Cc1ccc(/C=C/C(=O)c2ncc[nH]2)cc1)Nc1cc(F)c(F)c(F)c1` [IPE-12, (E)-2-(-4(3-(1H-imidazol-2-yl)-3-oxoprop-1-en-1-yl)phenyl)-N-(3,4,5-trifluorophenyl)acetamide] yielded an activity at 10 µM ([1]; Homo sapiens) of 51.1%.

For `O=C(Cc1ccc(/C=C/C(=O)c2ncc[nH]2)cc1)Nc1c(F)c(F)c(F)c(F)c1F` [IPE-13, (E)-2-(-4(3-(1H-imidazol-2-yl)-3-oxoprop-1-en-1-yl)phenyl)-N-(perfluorophenyl)acetamide], the activity at 10 µM ([1]; Homo sapiens) was 91.8%.

In the case of `O=C(Cc1ccc(/C=C/C(=O)c2ncc[nH]2)cc1)Nc1cc(C(F)(F)F)cc(C(F)(F)F)c1` [IPE-14, (E)-2-(-4(3-(1H-imidazol-2-yl)-3-oxoprop-1-en-1-yl)phenyl)-N-(bis(3,5-trifluoromethyl)phenyl)acetamide], the “Mean % growth at 10 μM” value [1] is reported as 77.21%.

For `Cn1ccnc1C(=O)/C=C/c1ccc(CC(=O)NC2CCCCC2)cc1` [IPE-15, (E)-N-Cyclohexyl-2-(4-(3-(1-methyl-1H-imidazol-2-yl)-3-oxoprop-1-en-1-yl)phenyl)acetamide], the activity at 10 µM ([1]; Homo sapiens) was 57.7%.

`Cn1ccnc1C(=O)/C=C/c1ccc(CC(=O)Nc2ccc(Cl)cc2)cc1` [IPE-17, (E)-N-(4-chlorophenyl)-2-(4-(3-(1-methyl-1H-imidazol-2-yl)-3-oxoprop-1-en-1-yl)phenyl)acetamide] was tested, and the activity at 10 µM ([1]; Homo sapiens) was 19.3%.

With `Cn1ccnc1C(=O)/C=C/c1ccc(CC(=O)Nc2ccc(Br)cc2)cc1` [IPE-18, (E)-N-(4-Bromophenyl)-2-(4-(3-(1-methyl-1H-imidazol-2-yl)-3-oxoprop-1-en-1-yl)phenyl)acetamide] the IC50 [2] was > 100 µM, the IC50 [3] was > 100 µM and the IC50 [4] was > 100 µM. The IC50 [5] was > 100 µM, the activity at 10 µM ([1]; Homo sapiens) was 19.9% and the IC50 [6] was > 100 µM.

In the case of `O=C(Cc1ccc(/C=C/C(=O)c2nccn2Cc2ccccc2)cc1)Nc1ccc(F)cc1` [IPE-20, (E)-2-(4-(3-(1-Benzyl-1H-imidazol-2-yl)-3-oxoprop-1-en-1-yl)phenyl)-N-(4-fluorophenyl)acetamide], the activity at 10 µM ([1]; Homo sapiens) is reported as 54.7%.

`CCn1ccnc1C(=O)/C=C/c1ccc(CC(=O)Nc2ccc(F)cc2)cc1` [IPE-21, (E)-2-(4-(3-(1-Ethyl-1H-imidazol-2-yl)-3-oxoprop-1-en-1-yl)phenyl)-N-(4-fluorophenyl)acetamide] showed an activity at 10 µM ([1]; Homo sapiens) of 29.2%.

`Cn1ccnc1C(=O)/C=C/c1ccc(CC(=O)Nc2ccc(C(F)(F)F)cc2)cc1` [IPE-23, (E)-2-(4-(3-(1-methyl-1H-imidazol-2-yl)-3-oxoprop-1-en-1-yl)phenyl)-N-(4-(trifluoromethyl)phenyl)acetamide] was tested, and the activity at 10 µM ([1]; Homo sapiens) was 13%.

For `O=C(Cc1ccc(CCC(=O)c2ncc[nH]2)cc1)Nc1ccccc1` [IPE-28, 2-(4-(3-(1H-imidazol-2-yl)-3-oxopropyl)phenyl)-N-phenylacetamide], the activity at 10 µM ([1]; Homo sapiens) was 92.8% and the “growth inhibition activity (in words)” value [1] was “virtually inactive”.

With `Cn1ccnc1C(=O)C1CC1c1ccc(CC(=O)Nc2ccc(Br)cc2)cc1` (centres unmarked) [IPE-29, N-(4-bromophenyl)-2-(4-(2-(1-methyl-1H-imidazole-2-carbonyl)cyclopropyl)phenyl)acetamide] the activity at 10 µM ([1]; Homo sapiens) was 98.7%, the “growth inhibition activity (in words)” value [1] was “virtually inactive” and the remaining activity at 100 µM ([6]; read-out: HDAC8 activity remaining) was 20 to 60%.

For `O=C(Cc1ccc(/C=C/C(=O)c2ncccn2)cc1)Nc1ccccc1` [PPE-31, (E)-2-(4-(3-Oxo-3-(pyrimidin-2-yl)prop-1-en-1-yl)phenyl)-N-phenylacetamide], the activity at 10 µM ([1]; Homo sapiens) was 99.1%.

For `O=C(Cc1ccc(/C=C/C(=O)c2nccs2)cc1)Nc1ccccc1` [TPE-30, (E)-2-(4-(3-Oxo-3-(thiazol-2-yl)prop-1-en-1-yl)phenyl)-N-phenylacetamide], the activity at 10 µM ([1]; Homo sapiens) was 84.3% and the “growth inhibition activity (in words)” value [1] was “inactive”.

For `CN1CCc2c(c3ccccc3n2Cc2ccc(C(=O)NO)cc2)C1` [Tubastatin A, reference compound], the subG1 population [7] was “little effect on subG1” and the spindle collapse [8] was “did not produce the same aberrant spindle”.

Source: PMC8530978 (Bioorganic chemistry, 2021)
